Bioassay records (PubChem BioAssay)
AHR act: human AHR activation; AHR-responsive luciferase reporter cells, luminescence; P35869; activation, % at 5 µM; 320,000 tested, 2.5% active; in the data active = activation above about 47%;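 also: 0% = vehicle wells and 100% = reference agonist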
Fh CTSL1 inh: counter-screen for PFM18AAP inhibitors: inhibitors of F. hepatica cathepsin L1 | recombinant F. hepatica cathepsin L1, Z-Leu-Arg-MCA fluorescence | inhibition, % at 5.96 µM | 300,000 tested, 0.49% active | AID 1906;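 active = inhibition above the mean of all tested compounds plus 3 SD, set per screening campaign, cut at about 17% in these data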;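 also: 0% = plate median of test compound wells and 100% = 1 µM Z-Phe-Ala-diazomethylketone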
PfM18AAP inh: PfM18AAP enzyme inhibition. recombinant PfM18AAP, H-Glu-NHMec fluorogenic cleavage. inhibition, % at 7.35 µM. 290,000 tested, 1.2% active. AID 1822;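 active = inhibition above the campaign mean inhibition over all tested compounds plus 3 SD, cut at about 28% in these data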;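 also: 0% = plate median of test compound wells and 100% = 2 mM ZnCl2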
GAA850 FXN act: activators of GAA850 frataxin (FXN) promoter; HEK293 lucGAA850 FXN promoter luciferase reporter, 24 h; percent of 10 µM SAHA response; activation, % at 6 µM; 360,000 tested, 0.56% active; AID 540364;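 active = activation above the average of all compounds screened plus 3 SD, cutoff fixed separately per campaign, cut at about 7.5% in these data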;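 also: 0% = DMSO wells and 100% = 10 µM SAHA wells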
SENP1 FRET inh: blocks the human SENP1 SUMO protease catalytic domain; recombinant SENP1 catalytic domain, CyPet-SUMO1-YPet FRET cleavage; inhibition, % at 10 µM; 360,000 tested, 0.21% active; AID 624204;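 active = inhibition at least 30% at 10 µM, raw YFP signal under a set limit, fluorescence ratio 0.5 to 1.5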;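 also: 0% = enzyme with DMSO and 100% = no enzyme wells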
Target sequence (Q9P0U3 419-644 limits assumed): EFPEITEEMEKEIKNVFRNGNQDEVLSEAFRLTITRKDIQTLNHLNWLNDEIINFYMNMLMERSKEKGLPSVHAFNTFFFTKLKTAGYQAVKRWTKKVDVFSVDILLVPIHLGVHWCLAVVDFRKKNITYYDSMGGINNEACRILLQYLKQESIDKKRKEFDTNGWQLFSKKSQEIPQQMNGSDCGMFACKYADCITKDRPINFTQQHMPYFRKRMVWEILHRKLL
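Assay system – human recombinant His6-tagged SENP1 catalytic domain enzyme · Input – SENP1 enzyme, 20 pM final · Buffer or medium – Tris pH 8 buffer plus EDTA, NaCl, BME, BSA, NP40, catalase · Schedule – 50 min reaction at room temperature · Technique – FRET read of cyan and yellow fluorescence · Control set – no-enzyme wells low, DMSO-plus-enzyme wells high control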
HDAC3 inhib: inhibitors of human histone deacetylase 3. O15379. inhibition, % at 8.3 µM. AID 2718. recombinant HDAC3, fluorogenic peptide/trypsin coupled, fluorescence. 320,000 tested, 0.15% active; in the data active = inhibition above about 26%, passing the limit was not always enough
Target sequence (O15379 whole entry, looked up): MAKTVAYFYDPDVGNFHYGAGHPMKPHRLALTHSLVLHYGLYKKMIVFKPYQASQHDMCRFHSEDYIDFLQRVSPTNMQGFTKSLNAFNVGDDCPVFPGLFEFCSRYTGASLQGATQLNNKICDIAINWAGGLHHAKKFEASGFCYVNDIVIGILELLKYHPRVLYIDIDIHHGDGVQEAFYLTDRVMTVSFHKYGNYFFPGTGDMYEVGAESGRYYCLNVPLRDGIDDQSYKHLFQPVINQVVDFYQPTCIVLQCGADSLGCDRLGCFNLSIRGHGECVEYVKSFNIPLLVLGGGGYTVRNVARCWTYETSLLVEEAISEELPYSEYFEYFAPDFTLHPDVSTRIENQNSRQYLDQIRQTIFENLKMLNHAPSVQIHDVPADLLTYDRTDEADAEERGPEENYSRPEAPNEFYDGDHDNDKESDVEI
GAA30 counter: counter-screen for GAA850 frataxin promoter activators: GAA30 promoter activation. shares compounds with GAA850 FXN act. HEK293 lucGAA30 FXN promoter luciferase, 24 h; DMSO = 0%, 5 µM ipriflavone = 100%. activation, % at 6 µM. 1,900 tested, 66% active;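 active = mean activation above the mean of solvent-only control wells plus 3 SD, cut at about 22% in these data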;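 also: counterscreen of GAA850 promoter hits where activity marks nonselective or luminescence artifacts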
FXN GAA850 conf: GAA850 FXN promoter activation confirmation. shares compounds with GAA850 FXN act. HEK293 lucGAA850 FXN promoter luciferase reporter, 24 h; 100% = activation by SAHA. activation, % at 6 µM. 1,900 tested, 86% active. AID 588351;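 active = mean activation above a set limit taken from the primary screen, cut at about 8% in these data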;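 also: 0% = DMSO wells and 100% = 10 µM SAHA wells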
Active calls of the source: *; ? = inconclusive; . = not tested or not shown. Shown are actives, neighbours in structure and some others; about 4.2% of the full set was active somewhere.

SMILES	AHR act	Fh CTSL1 inh	PfM18AAP inh	GAA850 FXN act	SENP1 FRET inh	HDAC3 inhib	GAA30 counter	FXN GAA850 conf
O=C1NCCN1Cc1ccccc1	-1.4	-2.4	-9.3	8.6*	0.1	-3.9	20.2	5.3
COc1ccc(N2C(=O)NC(NC(=O)C(C)(C)C)(C(F)(F)F)C2=O)cc1 (centres undefined)	-0.5	-9.5	-5.4	9.2*	1.4	-5.1	-0.8	8.2*
CCOc1ccc(C(=O)Nc2ccc(NC(=O)c3ccco3)c(Cl)c2)cc1Br	4.6	0.0	-0.2	11.9*	-4.4	-2.4	8.7	8.4*
O=C(N/N=C/c1ccccn1)c1cc(-c2ccccc2)nc2ccccc12	29.5	0.5	9.1	7.7*	16.7	3.1	-117.7	-36.7
CCn1c(NC(=O)c2ccccc2F)c(-c2cccs2)c(=O)c2ccccc21	1.6	-2.8	-2.6	0.1	-8.5	-1.2	.	.
COc1cc(/C=C(\C#N)C(=O)NCCc2ccccc2)cc(OC)c1O	3.0	0.0	6.8	-0.5	-35.7	4.4	.	.
COc1ccc(OC)c(/C=N/N(C)c2ccccc2)c1	-2.9	1.9	3.8	7.9*	0.5	16.8	127.2*	43.0*
COc1ccc(NC(=O)c2cc(C3CCCCN3C(=O)CCc3ccccc3)on2)c(C)c1 (centres undefined)	.	.	.	-0.1	-1.3	.	.	.
CCOc1ccc(OCc2cccc(C(=O)N3CCCCCC3)c2)cc1	-2.0	-1.4	2.5	7.8*	0.8	3.3	104.9*	34.9*
CCn1c(SCC(=O)NCCc2ccc(OC)c(OC)c2)nc2c([nH]c3ccccc32)c1=O	.	.	.	14.1*	2.5	.	26.2*	8.2*
Cc1ccccc1N1C(=O)C(Cl)=C(N2CCN(c3ccccc3)CC2)C1=O	-6.5	4.9	4.6	-1.9	4.2	3.4	.	.
CC(Nc1cc(N2CCOCC2)ccc1[N+](=O)[O-])c1ccccc1 (centres undefined)	1.6	2.2	3.4	8.8*	1.0	8.2	33.8*	15.2*
COc1ccccc1C(=O)N=c1sc2c(C)ccc(OC)c2n1C	62.4*	4.3	2.9	9.5*	-12.7	6.5	81.8*	32.4*
COc1ccccc1Cn1c(=S)[nH]c2cc(C(=O)N3CC(C)CC(C)C3)ccc2c1=O (centres undefined)	.	.	.	0.2	2.3	.	.	.
O=C(CSc1nnc(COc2ccc(Cl)cc2)o1)Nc1nccs1	.	.	.	0.1	-0.3	.	.	.
COc1ccc(CN2CCC2(C)C(=O)Nc2cccc(NS(C)(=O)=O)c2)c2ccccc12 (centres undefined)	.	.	.	16.8*	3.4	.	7.8	18.7*
Cc1ccc(S(=O)(=O)N/N=C/c2ccccc2O)cc1[N+](=O)[O-]	3.2	-4.3	4.7	1.2	1.4	1.0	.	.
Fc1cccc(-n2cc(-c3ccccc3)c3c(=S)nc[nH]c32)c1	34.8	1.8	5.8	7.9*	0.1	-0.9	-12.1	18.5*
Cc1cc(NC(=O)c2c(Cl)cnn2C)no1	16.2	2.3	2.9	1.2	0.0	-4.2	.	.
CC(C)NC(=O)c1cc(C(=O)c2cc(Cl)ccc2O)coc1=N	12.0	1.4	-9.3	0.1	-5.4	1.5	.	.
CC(=O)Oc1ccc(-c2nc3ccccc3c(=O)o2)cc1	-1.5	-13.1	1.1	-0.6	0.2	?	.	.
O=C(O)c1ccc(/C=C2/SC(=S)N(Cc3ccccc3)C2=O)cc1	.	.	-9.8	-1.8	1.7	1.6	.	.
COc1ccc(CCNc2nc(C)cc(=O)[nH]2)cc1OC	0.1	2.9	3.2	-0.3	0.4	?	.	.
Fc1cccc(/C=N/Nc2cc(N3CCOCC3)ncn2)c1	18.6	-1.9	6.6	9.3*	-0.7	0.7	127.4*	98.6*
CCc1nc2ccc(C(=O)Nc3ccc4c(c3)OCC(=O)N4)cn2c1N(CC)Cc1cccc(Br)c1	.	.	.	-0.9	-4.4	.	.	.
SMILES	AHR act	Fh CTSL1 inh	PfM18AAP inh	GAA850 FXN act	SENP1 FRET inh	HDAC3 inhib	GAA30 counter	FXN GAA850 conf
CC(=O)c1ccc2c3c(cccc13)C(=O)N(CCc1ccccc1)C2=O	72.0*	-0.3	-0.6	7.8*	23.3	-1.5	112.3*	45.4*
Cc1ccc(NC(=O)C(NC2CCCc3ccccc32)c2ccccc2)c([N+](=O)[O-])c1 (centres undefined)	22.3	-4.5	5.4	9.6*	-21.5	-1.8	15.3	17.1*
COc1ccc([C@H]2C[C@@H](O)[C@H](n3cc(C4CC4)nn3)CN2C(=O)c2cccs2)cc1	.	.	.	-1.9	1.3	.	.	.
COCc1cc(C)nc2sc(C(=O)Nc3cccc(OC)c3)c(N)c12	11.6	-8.6	5.3	7.7*	-24.7	4.9	114.7*	38.0*
Cc1ccc(NC(=O)c2ncn(CCCNCC3CCCCC3)n2)cc1C	.	.	.	0.3	-5.3	.	.	.
CCN1C(=O)[C@H]2[C@H]3CN=C(SCc4ccc(Cl)cc4)N3[C@@](CC)(C(=O)OC)[C@H]2C1=O	.	.	.	10.6*	2.4	.	23.0*	9.2*
Cc1ccc(NC(=O)c2cnccn2)cc1S(=O)(=O)N1CCCCCC1	-1.1	.	.	-0.3	-1.5	0.2	.	.
Cc1cc2nc(N)sc2cc1C	11.0	1.6	2.9	8.4*	1.3	3.5	108.8*	26.5*
CCN(C[C@H]1N[C@@](C)(C(=O)OC)[C@H]2C(=O)N(Cc3ccccc3)C(=O)[C@@H]12)C(=O)Nc1ccc(OC)cc1	-1.9	.	.	9.4*	2.2	-2.7	27.1*	9.3*
CC1(Cc2ccc(C(F)(F)F)nc2)C(=O)Nc2cc(-c3ccccc3Cl)ccc21 (centres undefined)	.	.	.	13.9*	1.9	.	11.8	14.4*
C/C(=N\NC(=O)c1cccs1)c1ccc2c(c1)OCO2	29.0	2.4	-7.6	7.6*	2.0	-2.2	77.3*	24.9*
Cc1c(C(=O)NCC2CCCO2)sc2nc(-c3ccc(F)cc3)cn12 (centres undefined)	4.0	0.2	-1.5	16.9*	2.4	-4.1	60.6*	20.7*
CCc1cccc(C)c1NC(=O)CN1C(=O)c2ccccc2S1(=O)=O	2.1	-1.9	6.5	17.5*	1.3	-1.2	12.2	6.6
Cc1nc(SCC(=O)NCC2CCCO2)[nH]c(=O)c1C (centres undefined)	-1.4	-4.0	.	0.8	2.0	-1.6	.	.
COC(=O)[C@H](C)NC(=O)NCc1ccc(F)cc1	-0.4	-5.2	-3.2	-0.9	0.8	-6.3	.	.
CC1(C)CC(=O)C=C(c2cccc3c2oc2ccccc23)C1	3.1	2.6	.	9.6*	1.0	6.1	60.8*	26.0*
CC1CC(C)CN(C(=O)c2cc3cc(Br)cc(Br)c3o2)C1 (centres undefined)	-4.7	5.9	2.8	10.1*	1.6	6.2	61.9*	26.5*
O=C(CCl)Nc1ccc(N2CCCCCC2)cc1	-1.6	21.3*	6.9	7.7*	2.2	1.9	10.1	29.4*
CC(=O)N1CCc2cc(Br)cc(S(=O)(=O)N3CCC(C(=O)O)CC3)c21	-0.1	-1.5	1.7	-0.8	-1.4	-2.8	.	.
NC(=O)c1cccc2c3c([nH]c12)CCCC3	-2.8	4.5	2.2	7.2	-34.5	-1.4	.	.
